Values after ≈ are worked out from the molar mass of the structure shown.
What was measured:
Assay type in all cases: functional
[1] = test system: Staphylococcus epidermidis; assay: Antibacterial activity against methicillin-resistant Staphylococcus epidermidis 14-22 after 18 to 24 hrs by two-fold serial dilution method
Outline: (§1)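 Agar media, standard twofold serial dilution. MIC is the lowest concentration giving complete inhibition of bacterial growth after incubation at 35 °C for 18–24 h. Ciprofloxacin and levofloxacin were run as comparators.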

[2] = test system: Enterococcus faecalis; assay: Antibacterial activity against Enterococcus faecalis 14-1 after 18 to 24 hrs by two-fold serial dilution method
Outline: (§2)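 Twofold serial dilution in agar media against Gram-positive and Gram-negative strains. Plates incubated at 35 °C for 18–24 h. MIC read as the lowest compound concentration giving complete inhibition of bacterial growth.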

[3] = test system: Streptococcus pneumoniae; assay: Antibacterial activity against methicillin-resistant Streptococcus pneumoniae ATCC 19615 after 18 to 24 hrs by two-fold serial dilution method; outline: as §1
[4] = test system: Staphylococcus aureus; assay: Antibacterial activity against methicillin-resistant Staphylococcus aureus 14-5 after 18 to 24 hrs by two-fold serial dilution method; outline: as §1
[5] = test system: Klebsiella pneumoniae; assay: Antibacterial activity against extended-spectrum beta-lactamase producing Klebsiella pneumoniae 14-17 after 18 to 24 hrs by two-fold serial dilution method; outline: as §2
[6] = test system: Enterococcus faecium; assay: Antibacterial activity against Enterococcus faecium 14-6 after 18 to 24 hrs by two-fold serial dilution method; outline: as §2
[7] = test system: Klebsiella pneumoniae; assay: Antibacterial activity against Klebsiella pneumoniae 14-4 after 18 to 24 hrs by two-fold serial dilution method; outline: as §2
[8] = test system: Enterococcus faecium; assay: Antibacterial activity against Enterococcus faecium 14-5 after 18 to 24 hrs by two-fold serial dilution method; outline: as §2
[9] = test system: Staphylococcus aureus; assay: Antibacterial activity against Staphylococcus aureus CMCC 26003 after 18 to 24 hrs by two-fold serial dilution method; outline: as §2
[10] = test system: Pseudomonas aeruginosa; assay: Antibacterial activity against Pseudomonas aeruginosa ATCC 27853 after 18 to 24 hrs by two-fold serial dilution method; outline: as §2
[11] = test system: Mycobacterium tuberculosis; assay: Antimycobacterial activity against Mycobacterium tuberculosis H37Rv ATCC 27294 incubated for 7 days by microplate Alamar Blue assay; conditions: H37Rv ATCC 27294, 168 h
Outline: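 Fluorescence read-out. MIC is the lowest concentration that reduces fluorescence by at least 90% relative to the mean of replicate bacterium-only controls. Isoniazid and rifampicin were included as reference drugs.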

[12] = test system: Staphylococcus epidermidis; assay: Antibacterial activity against methicillin-sensitive Staphylococcus epidermidis 14-2 after 18 to 24 hrs by two-fold serial dilution method; outline: as §2
[13] = test system: Staphylococcus aureus; assay: Antibacterial activity against methicillin-resistant Staphylococcus aureus 14-4 after 18 to 24 hrs by two-fold serial dilution method; outline: as §1
[14] = test system: Staphylococcus aureus; assay: Antibacterial activity against methicillin-sensitive Staphylococcus aureus 14-3 after 18 to 24 hrs by two-fold serial dilution method; outline: as §2
[15] = test system: Staphylococcus epidermidis; assay: Antibacterial activity against methicillin-resistant Staphylococcus epidermidis 14-37 after 18 to 24 hrs by two-fold serial dilution method; outline: as §1
[16] = test system: Escherichia coli; assay: Antibacterial activity against Escherichia coli 14-1 after 18 to 24 hrs by two-fold serial dilution method; outline: as §2
[17] = test system: Staphylococcus epidermidis; assay: Antibacterial activity against methicillin-resistant Staphylococcus epidermidis 14-21 after 18 to 24 hrs by two-fold serial dilution method; outline: as §1
[18] = test system: Escherichia coli; assay: Antibacterial activity against Escherichia coli ATCC 25922 after 18 to 24 hrs by two-fold serial dilution method; outline: as §2
[19] = test system: Klebsiella pneumoniae; assay: Antibacterial activity against Klebsiella pneumoniae 14-1 after 18 to 24 hrs by two-fold serial dilution method; outline: as §2
[20] = test system: Staphylococcus aureus; assay: Antibacterial activity against methicillin-sensitive Staphylococcus aureus 14-1 after 18 to 24 hrs by two-fold serial dilution method; outline: as §2
[21] = test system: Enterococcus faecalis; assay: Antibacterial activity against Enterococcus faecalis 14-2 after 18 to 24 hrs by two-fold serial dilution method; outline: as §2
[22] = test system: Staphylococcus aureus; assay: Antibacterial activity against methicillin-sensitive Staphylococcus aureus 14-4 after 18 to 24 hrs by two-fold serial dilution method; outline: as §2
[23] = test system: Pseudomonas aeruginosa; assay: Antibacterial activity against Pseudomonas aeruginosa 14-16 after 18 to 24 hrs by two-fold serial dilution method; outline: as §2
[24] = test system: Pseudomonas aeruginosa; assay: Antibacterial activity against Pseudomonas aeruginosa 14-9 after 18 to 24 hrs by two-fold serial dilution method; outline: as §2
[25] = test system: Klebsiella pneumoniae; assay: Antibacterial activity against extended-spectrum beta-lactamase producing Klebsiella pneumoniae 14-18 after 18 to 24 hrs by two-fold serial dilution method; outline: as §2
[26] = test system: Staphylococcus epidermidis; assay: Antibacterial activity against methicillin-resistant Staphylococcus epidermidis 14-39 after 18 to 24 hrs by two-fold serial dilution method; outline: as §1
[27] = test system: Pseudomonas aeruginosa; assay: Antibacterial activity against Pseudomonas aeruginosa 14-15 after 18 to 24 hrs by two-fold serial dilution method; outline: as §2
[28] = test system: Enterococcus faecium; assay: Antibacterial activity against Enterococcus faecium 14-2 after 18 to 24 hrs by two-fold serial dilution method; outline: as §2
[29] = test system: Escherichia coli; assay: Antibacterial activity against extended-spectrum beta-lactamase producing Escherichia coli 14-2 after 18 to 24 hrs by two-fold serial dilution method; outline: as §2
[30] = test system: Escherichia coli; assay: Antibacterial activity against Escherichia coli 14-2 after 18 to 24 hrs by two-fold serial dilution method; outline: as §2
[31] = test system: Escherichia coli; assay: Antibacterial activity against extended-spectrum beta-lactamase producing Escherichia coli 14-1 after 18 to 24 hrs by two-fold serial dilution method; outline: as §2
[32] = test system: Klebsiella pneumoniae; assay: Antibacterial activity against Klebsiella pneumoniae 14-2 after 18 to 24 hrs by two-fold serial dilution method; outline: as §2
[33] = test system: Klebsiella pneumoniae; assay: Antibacterial activity against Klebsiella pneumoniae 14-3 after 18 to 24 hrs by two-fold serial dilution method; outline: as §2
[34] = test system: Pseudomonas aeruginosa; assay: Antibacterial activity against Pseudomonas aeruginosa 14-14 after 18 to 24 hrs by two-fold serial dilution method; outline: as §2
[35] = test system: Klebsiella pneumoniae; assay: Antibacterial activity against extended-spectrum beta-lactamase producing Klebsiella pneumoniae 14-19 after 18 to 24 hrs by two-fold serial dilution method; outline: as §2

Row | SMILES | MIC [1] [µg/mL] | MIC [2] [µg/mL] | MIC [3] [µg/mL] | MIC [4] [µg/mL] | MIC [5] [µg/mL] | MIC [6] [µg/mL] | MIC [7] [µg/mL] | MIC [8] [µg/mL] | MIC [9] [µg/mL] | MIC [10] [µg/mL] | MIC90 [11] [µg/mL] | MIC [12] [µg/mL] | MIC [13] [µg/mL] | MIC [14] [µg/mL] | MIC [15] [µg/mL] | MIC [16] [µg/mL] | MIC [17] [µg/mL] | MIC [18] [µg/mL] | MIC [19] [µg/mL] | MIC [20] [µg/mL] | also measured
1 | CCO/N=C1/CN(c2c(F)cc3c(=O)c(C(=O)O)cn4c3c2OC[C@@H]4C)CC1(C)CNC1CC1 (stereo not given in full) | 8 (≈ 16.9 µM) | 32 (≈ 67.7 µM) | 0.25 (≈ 0.529 µM) | 16 (≈ 33.9 µM) | 32 (≈ 67.7 µM) | 16 (≈ 33.9 µM) | > 128 | 4 (≈ 8.47 µM) | < 0.008 | 64 (≈ 135 µM) | 2.76 (≈ 5.84 µM) | 32 (≈ 67.7 µM) | 64 (≈ 135 µM) | 0.03 (≈ 0.0635 µM) | 4 (≈ 8.47 µM) | > 128 | 8 (≈ 16.9 µM) | 2 (≈ 4.23 µM) | 64 (≈ 135 µM) | 4 (≈ 8.47 µM) | MIC [21]: 1 µg/mL (≈ 2.12 µM); MIC [22]: 0.06 µg/mL (≈ 0.127 µM); MIC [23]: 64 µg/mL (≈ 135 µM); MIC [24]: 64 µg/mL (≈ 135 µM); MIC [25]: 32 µg/mL (≈ 67.7 µM); MIC [26]: 8 µg/mL (≈ 16.9 µM); MIC [27]: 64 µg/mL (≈ 135 µM); MIC [28]: 16 µg/mL (≈ 33.9 µM); MIC [29]: > 128 µg/mL; MIC [30]: > 128 µg/mL; MIC [31]: 8 µg/mL (≈ 16.9 µM); MIC [32]: 64 µg/mL (≈ 135 µM); MIC [33]: > 128 µg/mL; MIC [34]: 128 µg/mL (≈ 271 µM); MIC [35]: 32 µg/mL (≈ 67.7 µM)
2 | CO/N=C1/CN(c2nc3c(cc2F)c(=O)c(C(=O)O)cn3[C@@H]2C[C@@H]2F)CC1(C)CNC1CC1 (stereo not given in full) | 4 (≈ 8.67 µM) | 16 (≈ 34.7 µM) | 0.5 (≈ 1.08 µM) | 2 (≈ 4.33 µM) | 64 (≈ 139 µM) | 2 (≈ 4.33 µM) | > 128 | 4 (≈ 8.67 µM) | < 0.008 | 16 (≈ 34.7 µM) | 0.45 (≈ 0.975 µM) | 16 (≈ 34.7 µM) | 4 (≈ 8.67 µM) | 1 (≈ 2.17 µM) | 2 (≈ 4.33 µM) | > 128 | 4 (≈ 8.67 µM) | 1 (≈ 2.17 µM) | 32 (≈ 69.3 µM) | 1 (≈ 2.17 µM) | MIC [21]: 1 µg/mL (≈ 2.17 µM); MIC [22]: 2 µg/mL (≈ 4.33 µM); MIC [23]: 32 µg/mL (≈ 69.3 µM); MIC [24]: 16 µg/mL (≈ 34.7 µM); MIC [25]: 64 µg/mL (≈ 139 µM); MIC [26]: 4 µg/mL (≈ 8.67 µM); MIC [27]: 64 µg/mL (≈ 139 µM); MIC [28]: 4 µg/mL (≈ 8.67 µM); MIC [29]: > 128 µg/mL; MIC [30]: > 128 µg/mL; MIC [31]: 16 µg/mL (≈ 34.7 µM); MIC [32]: 64 µg/mL (≈ 139 µM); MIC [33]: 128 µg/mL (≈ 277 µM); MIC [34]: 64 µg/mL (≈ 139 µM); MIC [35]: 32 µg/mL (≈ 69.3 µM)
3 | CCO/N=C1/CN(c2nc3c(cc2F)c(=O)c(C(=O)O)cn3[C@@H]2C[C@@H]2F)CC1(C)CNC1CC1 (stereo not given in full) | 4 (≈ 8.41 µM) | 16 (≈ 33.6 µM) | 0.25 (≈ 0.526 µM) | 2 (≈ 4.21 µM) | 64 (≈ 135 µM) | 4 (≈ 8.41 µM) | > 128 | 2 (≈ 4.21 µM) | 0.015 (≈ 0.0315 µM) | 32 (≈ 67.3 µM) | 0.6 (≈ 1.26 µM) | 16 (≈ 33.6 µM) | 4 (≈ 8.41 µM) | 2 (≈ 4.21 µM) | 2 (≈ 4.21 µM) | > 128 | 4 (≈ 8.41 µM) | 2 (≈ 4.21 µM) | 64 (≈ 135 µM) | 1 (≈ 2.1 µM) | MIC [21]: 1 µg/mL (≈ 2.1 µM); MIC [22]: 1 µg/mL (≈ 2.1 µM); MIC [23]: 64 µg/mL (≈ 135 µM); MIC [24]: 32 µg/mL (≈ 67.3 µM); MIC [25]: 128 µg/mL (≈ 269 µM); MIC [26]: 4 µg/mL (≈ 8.41 µM); MIC [27]: 64 µg/mL (≈ 135 µM); MIC [28]: 4 µg/mL (≈ 8.41 µM); MIC [29]: > 128 µg/mL; MIC [30]: > 128 µg/mL; MIC [31]: 32 µg/mL (≈ 67.3 µM); MIC [32]: 128 µg/mL (≈ 269 µM); MIC [33]: 128 µg/mL (≈ 269 µM); MIC [34]: 128 µg/mL (≈ 269 µM); MIC [35]: 64 µg/mL (≈ 135 µM)
4 | CCO/N=C1/CN(c2nc3c(cc2F)c(=O)c(C(=O)O)cn3-c2nc(N)c(F)cc2F)CC1CNC1CC1 (stereo not given) | 32 (≈ 60.2 µM) | 128 (≈ 241 µM) | 16 (≈ 30.1 µM) | 8 (≈ 15.1 µM) | 128 (≈ 241 µM) | 128 (≈ 241 µM) | > 128 | 32 (≈ 60.2 µM) | 0.125 (≈ 0.235 µM) | 32 (≈ 60.2 µM) | 22 (≈ 41.4 µM) | > 128 | 64 (≈ 120 µM) | 32 (≈ 60.2 µM) | 64 (≈ 120 µM) | > 128 | 128 (≈ 241 µM) | 4 (≈ 7.53 µM) | 64 (≈ 120 µM) | 16 (≈ 30.1 µM) | MIC [21]: 4 µg/mL (≈ 7.53 µM); MIC [22]: 32 µg/mL (≈ 60.2 µM); MIC [23]: 128 µg/mL (≈ 241 µM); MIC [24]: 32 µg/mL (≈ 60.2 µM); MIC [25]: 128 µg/mL (≈ 241 µM); MIC [26]: 64 µg/mL (≈ 120 µM); MIC [27]: 128 µg/mL (≈ 241 µM); MIC [28]: 64 µg/mL (≈ 120 µM); MIC [29]: > 128 µg/mL; MIC [30]: > 128 µg/mL; MIC [31]: 32 µg/mL (≈ 60.2 µM); MIC [32]: 64 µg/mL (≈ 120 µM); MIC [33]: 128 µg/mL (≈ 241 µM); MIC [34]: 128 µg/mL (≈ 241 µM); MIC [35]: 128 µg/mL (≈ 241 µM)

Reference: ChEMBL document CHEMBL3734675, “Synthesis, antimycobacterial and antibacterial activity of fluoroquinolone derivatives containing an 3-alkoxyimino-4-(cyclopropylanimo)methylpyrrolidine moiety” (2015)
